This note sets out measurements from ChEMBL document CHEMBL4000256, “Light-Regulated NO Release as a Novel Strategy To Overcome Doxorubicin Multidrug Resistance” (ACS Med Chem Lett, 2017).

The test system of series [1] is M14. The series is described as follows: Cytotoxicity against 7 mW/cm'2 irradiated human M14 cells assessed as increase in LDH release at 5 uM coadministered with DOX measured after 20 mins by spectrophotometric method. It is filed as functional, cell-based. In short, it runs like this: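 Cells (M14 melanoma, human fibroblasts or rat H9c2 cardiomyocytes) kept 20 min at room temperature in PBS under 400 nm light (7 mW/cm2), alone or with 5 μM compound, given alone or with equimolar 5 μM doxorubicin. Damage read as extracellular LDH release. Triplicate measurements, n = 3.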

Series [2] has as its target T1, Broad substrate specificity ATP-binding cassette transporter ABCG2 (Homo sapiens, UniProt Q9UNQ0).
T1 sequence (Q9UNQ0 whole entry): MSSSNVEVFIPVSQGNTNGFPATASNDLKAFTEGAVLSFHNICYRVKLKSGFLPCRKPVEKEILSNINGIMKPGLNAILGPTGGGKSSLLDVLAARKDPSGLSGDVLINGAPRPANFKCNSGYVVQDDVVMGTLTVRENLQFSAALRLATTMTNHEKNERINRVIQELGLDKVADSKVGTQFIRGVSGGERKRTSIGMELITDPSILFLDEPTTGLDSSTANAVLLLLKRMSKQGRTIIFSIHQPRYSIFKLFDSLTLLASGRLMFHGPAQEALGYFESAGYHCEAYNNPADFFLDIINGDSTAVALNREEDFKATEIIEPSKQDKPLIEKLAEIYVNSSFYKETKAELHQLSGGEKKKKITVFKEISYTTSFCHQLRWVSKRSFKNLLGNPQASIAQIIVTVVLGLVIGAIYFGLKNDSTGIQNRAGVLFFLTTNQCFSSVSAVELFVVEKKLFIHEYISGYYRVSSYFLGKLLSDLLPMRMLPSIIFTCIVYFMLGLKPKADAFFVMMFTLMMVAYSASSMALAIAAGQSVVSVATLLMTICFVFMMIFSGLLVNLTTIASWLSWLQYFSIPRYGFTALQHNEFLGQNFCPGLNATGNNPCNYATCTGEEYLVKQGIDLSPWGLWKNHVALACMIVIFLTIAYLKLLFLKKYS
The series is described as follows: Inhibition of BCRP in 7 mW/cm'2 irradiated human M14 cells assessed as nitration of tyrosine in BCRP at 5 uM measured after 20 mins in presence of doxorubicin by immunoblotting. In short, it runs like this:
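M14 melanoma cells held 20 min at room temperature in PBS under 400 nm light (7 mW/cm2) with 5 μM compound, alone or with equimolar doxorubicin. Nitrated ABC transporters (Pgp, MRP1, MRP4, BCRP) detected by immunoblot.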

For series [3], the species on record is Homo sapiens. The series is described as follows: Inhibition of Pgp in 7 mW/cm'2 irradiated human M14 cells assessed as reduction in ATPase activity at 5 uM measured after 20 mins in presence of doxorubicin by immunoblotting. In short, it runs like this:
(§1)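 M14 melanoma cells held 20 min at room temperature in PBS under 400 nm light (7 mW/cm2) with 5 μM compound, alone or with equimolar doxorubicin. Transporter ATPase activity then measured; n = 3.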
(In general: In western blotting, separated proteins are transferred to a membrane and probed.)

Series [4] has as its target T2, ATP-binding cassette sub-family C member 4 (Homo sapiens, UniProt O15439).
T2 sequence (O15439 whole entry): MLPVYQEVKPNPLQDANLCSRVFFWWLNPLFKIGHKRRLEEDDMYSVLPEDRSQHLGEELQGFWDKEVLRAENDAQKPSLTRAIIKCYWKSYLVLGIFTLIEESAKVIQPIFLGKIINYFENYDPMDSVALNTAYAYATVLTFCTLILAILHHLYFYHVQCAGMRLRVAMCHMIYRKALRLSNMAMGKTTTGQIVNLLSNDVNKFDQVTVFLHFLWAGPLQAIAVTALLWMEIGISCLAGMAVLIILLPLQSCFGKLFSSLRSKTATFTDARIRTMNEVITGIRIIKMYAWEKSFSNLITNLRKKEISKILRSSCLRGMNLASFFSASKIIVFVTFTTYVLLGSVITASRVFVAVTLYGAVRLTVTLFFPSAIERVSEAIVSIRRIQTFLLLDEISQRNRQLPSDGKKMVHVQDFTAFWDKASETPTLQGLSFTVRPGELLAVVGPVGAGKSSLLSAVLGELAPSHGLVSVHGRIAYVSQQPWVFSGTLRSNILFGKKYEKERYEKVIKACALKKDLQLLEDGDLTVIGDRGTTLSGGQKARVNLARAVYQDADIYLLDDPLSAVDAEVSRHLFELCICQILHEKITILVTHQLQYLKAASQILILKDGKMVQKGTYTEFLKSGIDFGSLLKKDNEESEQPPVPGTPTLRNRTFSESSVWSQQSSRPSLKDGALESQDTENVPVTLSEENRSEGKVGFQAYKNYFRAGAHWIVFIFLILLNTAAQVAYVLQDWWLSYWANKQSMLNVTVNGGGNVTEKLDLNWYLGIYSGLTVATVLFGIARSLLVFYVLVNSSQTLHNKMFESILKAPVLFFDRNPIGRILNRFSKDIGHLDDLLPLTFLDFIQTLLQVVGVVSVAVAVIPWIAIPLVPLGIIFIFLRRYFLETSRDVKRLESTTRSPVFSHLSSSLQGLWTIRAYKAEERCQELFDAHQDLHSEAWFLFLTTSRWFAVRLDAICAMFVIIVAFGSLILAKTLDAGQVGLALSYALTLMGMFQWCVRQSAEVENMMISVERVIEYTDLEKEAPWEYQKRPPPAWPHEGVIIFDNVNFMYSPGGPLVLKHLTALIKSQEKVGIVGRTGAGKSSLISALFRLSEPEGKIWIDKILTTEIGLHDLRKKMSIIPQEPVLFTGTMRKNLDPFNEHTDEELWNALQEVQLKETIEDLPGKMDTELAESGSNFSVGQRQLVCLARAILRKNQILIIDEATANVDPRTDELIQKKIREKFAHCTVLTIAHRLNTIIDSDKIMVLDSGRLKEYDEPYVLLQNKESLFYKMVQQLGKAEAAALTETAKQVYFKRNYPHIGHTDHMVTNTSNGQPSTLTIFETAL
The series is described as follows: Inhibition of MRP4 in 7 mW/cm'2 irradiated human M14 cells assessed as reduction in ATPase activity at 5 uM measured after 20 mins in presence of doxorubicin by immunoblotting. In short, it runs like this:
as §1

Series [5] is described as follows: Stability in pH 7.4 PBS irradiated with 7 mW/cm2 light assessed as bleaching in NOP1 band at 10 uM up to 60 mins in presence of calf thymus DNA by absorption spectrum method. It is filed as physicochemical. The note with it: buffer, pH 7.4, 1 h. The method in brief:
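Absorption spectra recorded after 0, 30, 40, 50 and 60 min irradiation at λexc 405 nm. Solution at 10 μM with 18 μM ct-DNA in PBS (pH 7.4, 10 mM, 3% DMSO).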

A short description of series [6]: Induction of NO release in pH 7.4 PBS irradiated with 7 mW/cm2 light at 10 uM after 0.5 hrs by amperometric detection assay. The method in brief:
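NO release recorded during alternating light (λexc 405 nm) and dark cycles. Solution at 10 μM in PBS (pH 7.4, 10 mM, 3% DMSO), with or without 18 μM ct-DNA.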

SMILES strings stand for the structures. Activity calls are given as the source filed them. The calls are words filed in the database; no cut-off is given here.

For the compound `NCCCNc1ccc([N+](=O)[O-])c(C(F)(F)F)c1`, the outcome in series [1] was Active. Besides, the “inhibition (INH)” value in series [2] and in series [4] was “Active” throughout. In addition, the inhibition entry in series [3] was “Active”.
Regarding `COc1cccc2c1C(=O)c1c(O)c3c(c(O)c1C2=O)C[C@@](O)(C(=O)COC(=O)c1ccc(C(=O)NCCCNc2ccc([N+](=O)[O-])c(C(F)(F)F)c2)cc1)C[C@@H]3O[C@H]1C[C@H](N)[C@H](O)[C@H](C)O1.Cl`, the Stability result in series [5] is given as “Stable”. The outcome in series [6] was Active.
